Assay [1] concerns the target Fibroblast growth factor receptor 1 (Homo sapiens, UniProt P11362). The assay can be described thus: Inhibition of FGFR1.
Assay [2] has as its target Epidermal growth factor receptor (Homo sapiens, UniProt P00533). The assay can be described thus: Inhibition of EGFR. In outline:
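Commercially sourced EGFR enzyme was tested in an AlphaScreen format. Kinase, biotinylated peptide, ATP and inhibitor were combined across 10 wells, typically 0.01 µM to 250 µM inhibitor. Phosphorylation ran for 30 min and was stopped with EDTA. Phosphopeptide was detected with anti-phosphotyrosine acceptor beads and streptavidin donor beads.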

Assay [3] has as its target Proto-oncogene tyrosine-protein kinase Src (Homo sapiens, UniProt P12931). The assay can be described thus: Inhibition of SRC.
Assay [4] deals with T1, Insulin receptor (Homo sapiens, UniProt P06213).
T1 sequence (P06213 28-758 limits assumed): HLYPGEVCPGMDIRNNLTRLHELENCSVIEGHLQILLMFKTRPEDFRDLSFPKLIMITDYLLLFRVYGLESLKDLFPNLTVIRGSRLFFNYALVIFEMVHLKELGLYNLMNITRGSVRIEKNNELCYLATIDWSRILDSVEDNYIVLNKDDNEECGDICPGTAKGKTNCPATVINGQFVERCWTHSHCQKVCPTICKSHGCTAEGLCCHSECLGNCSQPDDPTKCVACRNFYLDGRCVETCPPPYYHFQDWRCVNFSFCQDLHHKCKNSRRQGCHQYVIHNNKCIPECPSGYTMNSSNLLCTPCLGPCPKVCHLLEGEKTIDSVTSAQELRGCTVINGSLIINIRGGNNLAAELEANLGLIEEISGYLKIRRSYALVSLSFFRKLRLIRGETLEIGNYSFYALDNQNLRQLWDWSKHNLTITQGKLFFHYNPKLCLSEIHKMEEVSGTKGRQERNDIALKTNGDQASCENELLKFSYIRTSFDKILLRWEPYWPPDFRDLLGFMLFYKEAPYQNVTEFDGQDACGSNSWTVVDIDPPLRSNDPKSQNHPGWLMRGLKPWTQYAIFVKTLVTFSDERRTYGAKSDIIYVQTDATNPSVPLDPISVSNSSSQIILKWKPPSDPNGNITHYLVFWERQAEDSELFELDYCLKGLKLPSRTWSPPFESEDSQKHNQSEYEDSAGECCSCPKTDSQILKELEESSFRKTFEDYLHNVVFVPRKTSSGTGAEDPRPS
T1 sequence (P06213 763-1382 limits assumed): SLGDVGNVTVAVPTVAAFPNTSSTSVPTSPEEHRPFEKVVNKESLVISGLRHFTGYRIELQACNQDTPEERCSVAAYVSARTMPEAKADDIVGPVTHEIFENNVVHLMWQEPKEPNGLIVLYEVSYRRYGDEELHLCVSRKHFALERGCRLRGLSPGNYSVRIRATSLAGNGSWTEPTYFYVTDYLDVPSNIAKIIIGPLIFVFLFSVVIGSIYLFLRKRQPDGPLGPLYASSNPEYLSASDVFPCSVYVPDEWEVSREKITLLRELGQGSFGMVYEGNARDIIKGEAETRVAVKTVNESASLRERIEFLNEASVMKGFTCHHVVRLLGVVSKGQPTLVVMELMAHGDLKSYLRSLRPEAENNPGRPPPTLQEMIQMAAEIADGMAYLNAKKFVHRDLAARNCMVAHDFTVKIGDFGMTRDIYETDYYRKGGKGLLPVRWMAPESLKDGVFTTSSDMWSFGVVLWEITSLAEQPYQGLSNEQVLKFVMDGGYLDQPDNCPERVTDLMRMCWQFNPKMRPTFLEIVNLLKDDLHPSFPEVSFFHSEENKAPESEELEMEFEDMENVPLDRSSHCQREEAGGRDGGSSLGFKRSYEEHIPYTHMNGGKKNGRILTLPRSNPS
The target in assay [5] is T1, Insulin receptor. This is another data set of the same source.

SMILES strings stand for the structures.

Chain of Fibroblast growth factor receptor 1 (P11362 whole entry): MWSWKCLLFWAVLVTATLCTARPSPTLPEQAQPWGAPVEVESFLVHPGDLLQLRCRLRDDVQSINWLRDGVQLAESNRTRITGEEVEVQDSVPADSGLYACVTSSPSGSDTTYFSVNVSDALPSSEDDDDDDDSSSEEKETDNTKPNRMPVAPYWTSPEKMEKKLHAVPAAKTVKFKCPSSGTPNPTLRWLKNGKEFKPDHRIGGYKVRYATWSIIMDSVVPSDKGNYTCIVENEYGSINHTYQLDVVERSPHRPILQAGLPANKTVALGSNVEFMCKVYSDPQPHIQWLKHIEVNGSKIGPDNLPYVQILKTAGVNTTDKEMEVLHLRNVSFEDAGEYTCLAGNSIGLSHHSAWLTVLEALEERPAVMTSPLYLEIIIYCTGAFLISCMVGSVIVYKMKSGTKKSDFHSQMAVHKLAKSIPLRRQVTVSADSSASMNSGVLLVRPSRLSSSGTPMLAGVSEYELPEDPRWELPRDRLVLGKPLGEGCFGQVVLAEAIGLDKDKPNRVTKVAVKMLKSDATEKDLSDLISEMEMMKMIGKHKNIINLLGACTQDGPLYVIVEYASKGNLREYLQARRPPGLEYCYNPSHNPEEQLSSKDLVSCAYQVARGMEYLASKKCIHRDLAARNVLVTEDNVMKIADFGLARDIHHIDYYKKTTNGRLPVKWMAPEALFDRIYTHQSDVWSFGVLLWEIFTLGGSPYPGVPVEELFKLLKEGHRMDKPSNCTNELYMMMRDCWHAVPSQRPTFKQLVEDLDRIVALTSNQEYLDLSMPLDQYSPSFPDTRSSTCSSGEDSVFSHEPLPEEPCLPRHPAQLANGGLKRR
Chain of Epidermal growth factor receptor (P00533 whole entry): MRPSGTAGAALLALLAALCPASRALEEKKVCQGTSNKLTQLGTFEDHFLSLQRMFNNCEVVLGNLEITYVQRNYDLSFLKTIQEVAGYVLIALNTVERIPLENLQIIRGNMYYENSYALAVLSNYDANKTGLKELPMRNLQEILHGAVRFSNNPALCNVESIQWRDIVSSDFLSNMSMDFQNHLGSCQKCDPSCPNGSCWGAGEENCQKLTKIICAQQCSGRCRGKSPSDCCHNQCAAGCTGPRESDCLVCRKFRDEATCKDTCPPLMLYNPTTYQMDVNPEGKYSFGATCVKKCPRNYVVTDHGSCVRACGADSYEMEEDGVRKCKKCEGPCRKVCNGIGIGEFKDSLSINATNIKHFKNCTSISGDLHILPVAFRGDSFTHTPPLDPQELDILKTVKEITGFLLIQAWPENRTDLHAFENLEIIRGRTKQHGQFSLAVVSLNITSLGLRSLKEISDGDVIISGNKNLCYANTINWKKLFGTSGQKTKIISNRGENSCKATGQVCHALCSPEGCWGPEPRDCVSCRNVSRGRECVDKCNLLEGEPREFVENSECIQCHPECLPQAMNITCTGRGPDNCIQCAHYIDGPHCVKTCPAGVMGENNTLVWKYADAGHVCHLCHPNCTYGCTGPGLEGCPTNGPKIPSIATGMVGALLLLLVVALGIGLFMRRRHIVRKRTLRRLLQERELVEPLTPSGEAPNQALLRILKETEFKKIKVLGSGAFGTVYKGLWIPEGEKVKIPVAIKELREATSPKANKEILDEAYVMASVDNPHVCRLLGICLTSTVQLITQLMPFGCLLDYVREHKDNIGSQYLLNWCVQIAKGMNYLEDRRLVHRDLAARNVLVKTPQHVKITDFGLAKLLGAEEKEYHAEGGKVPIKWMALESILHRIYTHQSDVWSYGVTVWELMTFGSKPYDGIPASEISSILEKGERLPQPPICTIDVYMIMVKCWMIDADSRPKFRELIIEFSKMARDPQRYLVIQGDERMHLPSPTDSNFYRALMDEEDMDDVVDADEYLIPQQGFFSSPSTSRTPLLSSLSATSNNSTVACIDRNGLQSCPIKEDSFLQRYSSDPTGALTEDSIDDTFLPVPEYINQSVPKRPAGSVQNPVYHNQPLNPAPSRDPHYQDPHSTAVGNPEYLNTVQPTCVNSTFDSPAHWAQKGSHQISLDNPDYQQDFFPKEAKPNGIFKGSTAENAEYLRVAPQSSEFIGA
Chain of Proto-oncogene tyrosine-protein kinase Src (P12931 2-536 limits assumed): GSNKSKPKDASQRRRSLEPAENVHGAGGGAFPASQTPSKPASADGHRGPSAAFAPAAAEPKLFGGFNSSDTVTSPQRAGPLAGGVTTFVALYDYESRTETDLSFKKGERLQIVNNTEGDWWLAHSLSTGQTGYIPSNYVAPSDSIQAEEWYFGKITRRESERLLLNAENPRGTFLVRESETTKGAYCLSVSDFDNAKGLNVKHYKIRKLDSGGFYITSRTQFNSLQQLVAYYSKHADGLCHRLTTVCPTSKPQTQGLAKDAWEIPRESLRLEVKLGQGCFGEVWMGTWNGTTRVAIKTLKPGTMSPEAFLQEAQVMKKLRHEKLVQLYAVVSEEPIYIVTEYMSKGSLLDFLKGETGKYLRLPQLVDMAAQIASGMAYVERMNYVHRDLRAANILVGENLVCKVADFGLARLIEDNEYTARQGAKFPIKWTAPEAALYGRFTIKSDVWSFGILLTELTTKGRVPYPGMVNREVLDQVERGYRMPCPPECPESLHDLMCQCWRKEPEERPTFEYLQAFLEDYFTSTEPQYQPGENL

For orientation: IC50 means the midpoint of a concentration-inhibition curve. As for `COc1cc(/C=C2\NC(=S)NC2=O)ccc1OCCCOc1ccccc1Cl`, the IC50 entry in assay [1] is “Not Active”.

`COc1ccc(-c2nc(NC(C)=O)c3c(=O)oc4ccc(Cl)cc4c3n2)cc1`: the IC50 result in assay [1] was “Not Active”.

Regarding `Cc1ccc(C2(C)NC(=O)N(Cc3ccc(F)cc3)C2=O)cc1` (stereo not given), the IC50 result in assay [1] is reported as “Not Active”.

Regarding `C/C(=N\CC1CCCO1)C1C(=O)NC(=O)N(c2ccc(C)cc2)C1=O` (stereo not given), in assay [1], the IC50 result was “Not Active”.

On to `COc1cc(/C=C2\NC(=S)NC2=O)ccc1OCCCOc1cccc(Cl)c1`, for which the IC50 result in assay [1] is recorded as “Not Active”.

As for `CC(=O)Nc1nc(-c2ccc(C(C)(C)C)cc2)nc2c1c(=O)oc1ccccc12`, in assay [1], the IC50 result was “Not Active”.

`COc1ccc2cc(C3(C)NC(=O)N(Cc4ccc(F)cc4Cl)C3=O)ccc2c1` (stereo not given): the IC50 result in assay [1] is “Not Active”.

For the compound `Cc1ccc2[nH]c(=O)c3cc(C(=O)N4CCN(c5ccccn5)CC4)sc3c2c1`, the IC50 result in assay [1] is “Not Active”.

Turning to `CC(=O)Nc1nc(-c2ccc(Cl)c(Cl)c2)nc2c1c(=O)oc1ccccc12`, the IC50 result in assay [1] is given as “Not Active”.

Consider `COc1cc(/C=C2\NC(=S)NC2=O)ccc1OCCCOc1cccc(C)c1`, for which the IC50 entry in assay [1] is on record as “Not Active”.

In the case of `CCc1ccc2c(c1)sc1[nH]c(-c3ccc(OCC(=O)O)c(OC)c3)nc(=O)c12`, the IC50 in assay [1] (read-out: IC50) came to 5.5 µM.

In the case of `O=c1[nH]c2ccc(NCc3cccc(OCc4ccccc4)c3)cc2[nH]1`, the IC50 entry in assay [1] is “Not Active”.

`COc1ccc(-c2nc(=O)c3c4c(sc3[nH]2)CC(C)CC4)cc1OC` (stereo not given): the IC50 result in assay [1] was “Not Active”.

Turning to `CC(C)C(=O)Nc1nc2c(c3c1c(=O)oc1ccccc13)CCCC2`, the IC50 entry in assay [1] was “Not Active”.

Take `COc1ccc2cc(-c3nc4cccc(C)n4c3NC3CCCC3)c(=O)[nH]c2c1`: in assay [1], the IC50 result is reported as “Not Active”.

Take `COc1cc(/C=C2\NC(=S)NC2=O)ccc1OCCCOc1ccc(Cl)cc1`: in assay [1], the IC50 entry is given as “Not Active”.

On to `COCc1cc(/C=C2\NC(=S)NC2=O)ccc1OCCCOc1cc(C)cc(C)c1`, for which the IC50 in assay [1] (read-out: IC50) was 3300 µM.

On to `COc1cc(C2C=C(Nc3ccccc3)C(=O)N2c2ccccc2)ccc1O` (stereo not given), for which the half-inhibitory concentration (IC50) result in assay [1] is given as “Not Active”.

Turning to `COc1cc(/C=C2\SC(=N)NC2=O)ccc1OCCCOc1cc(C)cc(C)c1`, the IC50 in assay [1] (read-out: IC50) turned out to be 23 µM; in assay [2], 56 µM; in assay [3], 10 µM; against Insulin receptor [4], 47 µM.

For `COc1cc(/C=C2\NC(=S)NC2=O)ccc1OCCCOc1cc(C)cc(C)c1`, in assay [1], the IC50 entry is “Not Active”.

Turning to `COc1cccc(-c2nc(=O)c3c4c(sc3[nH]2)CC(C)CC4)c1` (stereo not given), the IC50 entry in assay [1] is reported as “Not Active”.

With `COc1cc(-c2nc(=O)c3c([nH]2)sc2ccc(C)cc23)ccc1OCC(=O)O`, the IC50 in assay [2] is 2.4 µM; on Insulin receptor [5] it was “Not Active”.

For the compound `CCc1ccc(OCCCOc2ccc(/C=C3\SC(=O)NC3=O)cc2)cc1`, the IC50 entry in assay [1] was “Not Active”.

In the case of `CCOC(=O)CNc1ccccc1-c1nc2ccccc2[nH]c1=O`, the IC50 result in assay [1] is on record as “Not Active”.

In the case of `Cc1ccc2[nH]c(=O)c(-c3nc4ccc(Cl)cn4c3NCC3CCCO3)cc2c1` (stereo not given), the IC50 result in assay [1] is “Not Active”.

With `COc1cc(-c2nc(=O)c3c([nH]2)sc2cc(C(F)(F)F)ccc23)ccc1OCC(=O)O`, the IC50 entry in assay [1] is given as “Not Active”.

Take `O=C(CSc1nc2c(c(=O)[nH]1)C1CCCCC1S2)NCc1ccco1` (stereo not given): the IC50 result in assay [1] is on record as “Not Active”.

On to `CC(CCc1ccccc1)NC(=O)COC(=O)CC1Sc2ccccc2NC1=O` (stereo not given), for which, in assay [1], the IC50 result is listed as “Not Active”.

Regarding `C=C1c2ccccc2NC(=O)N1c1cccc(Cl)c1`, the IC50 entry in assay [1] is “Not Active”.

Consider `O=C(CC1NC(=O)c2ccccc21)NCc1ccco1` (stereo not given), for which the IC50 entry in assay [1] was “Not Active”.

Take `COc1cc(-c2nc3sc4cc(C)ccc4c3c(=O)[nH]2)ccc1OCC(=O)O`: the IC50 in assay [1] (read-out: IC50) was 4 µM.

As to `CCOc1cc(/C=C2\NC(=S)NC2=O)ccc1OCCCOc1cc(C)cc(C)c1`, the IC50 in assay [1] (read-out: IC50) was 250 µM.

As for `Cc1ccc(SCCNC(=O)COC(=O)Cc2n[nH]c(=O)c3ccccc23)cc1`, the IC50 entry in assay [1] was “Not Active”.

With `COc1cc(-c2nc3sc4c(c3c(=O)[nH]2)CCC(C)C4)ccc1OCC(=O)O` (stereo not given), the IC50 in assay [1] (read-out: IC50) amounted to 50 µM.

On to `O=C(NCc1n[nH]c(=O)c2ccccc12)c1ccc(Br)o1`, for which, in assay [1], the IC50 result is reported as “Not Active”.

Take `O=C1C(Nc2ccccc2)=CC(c2cccc([N+](=O)[O-])c2)N1c1ccccc1` (stereo not given): the IC50 entry in assay [1] is “Not Active”.

(Values after ChEMBL document CHEMBL1156931, “Discovery of novel fibroblast growth factor receptor 1 kinase inhibitors by structure-based virtual screening” (J Med Chem, 2010).)
